Measured values as given in ChEMBL document CHEMBL4359917, “Design, synthesis, and biological evaluation of novel benzodiazepine derivatives as anticancer agents through inhibition of tubulin polymerization in vitro and in vivo” (Eur J Med Chem, 2019).
Activity calls are given as the source filed them. The rule behind the calls is not given here.

Tests used:
A549 [1] = assay: Induction of apoptosis in human A549 cells assessed as late apoptotic cells at 1 nM after 48 hrs by annexin V-FITC/propidium iodide staining based flow cytometry (reference value: 0.02 %); format: functional
Method in brief: (§1)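 A549 cells treated at 1, 5 or 10 nM for 24 or 48 h, then analysed by flow cytometry. Quadrants: upper left necrotic, upper right late apoptotic, bottom left live, bottom right early apoptotic. Three experiments; representative results shown.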

A549 [2] = assay: Antiproliferative activity against human A549 cells assessed as cell growth inhibition measured after 48 hrs by MTT assay; format: functional, cell-based; conditions: A549, 48 h
Method in brief: (§2)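 Cancer cell lines exposed to compounds for 48 h; viability read by MTT assay. IC50 reported as mean ± SD from at least three independent experiments.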

MDA-MB-231 = assay: Antiproliferative activity against human MDA-MB-231 cells assessed as cell growth inhibition measured after 48 hrs by MTT assay; format: functional, cell-based; conditions: MDA-MB-231, 48 h; method in brief: as §2
A549 [3] = assay: Induction of apoptosis in human A549 cells assessed as early apoptotic cells at 5 nM after 48 hrs by annexin V-FITC/propidium iodide staining based flow cytometry (reference value: 0.19 %); format: functional; method in brief: as §1
HepG2 = assay: Antiproliferative activity against human HepG2 cells assessed as cell growth inhibition measured after 48 hrs by MTT assay; format: functional, cell-based; conditions: HepG2, 48 h; method in brief: as §2
[4] = Metabolic stability in Sprague-Dawley rat liver microsomes assessed as parent compound remaining after 60 mins in presence of NADPH by HPLC-UV-MS analysis; format: ADME, Microsome; conditions: read-out: Stability
Method in brief: (§3)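 Compound incubated with rat liver microsomes in buffer containing an NADPH regenerating system. Percentage of parent remaining was determined at time points up to 180 min, and half-life was derived.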

A549 [5] = assay: Induction of apoptosis in human A549 cells assessed as live cells at 10 nM after 24 hrs by annexin V-FITC/propidium iodide staining based flow cytometry (reference value: 99.75 %); format: functional; method in brief: as §1
A549 [6] = assay: Induction of apoptosis in human A549 cells assessed as early apoptotic cells at 10 nM after 48 hrs by annexin V-FITC/propidium iodide staining based flow cytometry (reference value: 0.19 %); format: functional; method in brief: as §1
A549 [7] = assay: Induction of apoptosis in human A549 cells assessed as necrotic cells at 10 nM after 48 hrs by annexin V-FITC/propidium iodide staining based flow cytometry (reference value: 0.03 %); format: functional; method in brief: as §1
Tubulin (Sus scrofa) = Tubulin (Sus scrofa) (UniProt P02554+P02550); assay: (§4) Inhibition of porcine brain tubulin polymerization assessed as decrease in fluorescence intensity measured every 60 sec for 90 mins in presence of GTP by DAPI staining based fluorescence assay
Chain of Tubulin (Sus scrofa) (P02550 whole entry, looked up): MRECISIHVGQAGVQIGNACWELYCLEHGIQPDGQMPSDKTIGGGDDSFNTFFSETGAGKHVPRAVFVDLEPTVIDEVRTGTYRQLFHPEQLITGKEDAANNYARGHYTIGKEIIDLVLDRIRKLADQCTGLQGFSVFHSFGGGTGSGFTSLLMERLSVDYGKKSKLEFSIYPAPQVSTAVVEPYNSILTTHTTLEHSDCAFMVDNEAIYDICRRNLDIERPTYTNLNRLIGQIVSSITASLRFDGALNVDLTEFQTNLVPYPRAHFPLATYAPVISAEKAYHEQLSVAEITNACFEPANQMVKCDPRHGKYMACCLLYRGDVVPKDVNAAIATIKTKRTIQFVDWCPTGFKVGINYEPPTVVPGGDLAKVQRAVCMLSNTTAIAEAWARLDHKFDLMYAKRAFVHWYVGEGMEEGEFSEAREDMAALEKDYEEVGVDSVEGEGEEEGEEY
Chain of Tubulin (Sus scrofa) (P02554 whole entry, looked up): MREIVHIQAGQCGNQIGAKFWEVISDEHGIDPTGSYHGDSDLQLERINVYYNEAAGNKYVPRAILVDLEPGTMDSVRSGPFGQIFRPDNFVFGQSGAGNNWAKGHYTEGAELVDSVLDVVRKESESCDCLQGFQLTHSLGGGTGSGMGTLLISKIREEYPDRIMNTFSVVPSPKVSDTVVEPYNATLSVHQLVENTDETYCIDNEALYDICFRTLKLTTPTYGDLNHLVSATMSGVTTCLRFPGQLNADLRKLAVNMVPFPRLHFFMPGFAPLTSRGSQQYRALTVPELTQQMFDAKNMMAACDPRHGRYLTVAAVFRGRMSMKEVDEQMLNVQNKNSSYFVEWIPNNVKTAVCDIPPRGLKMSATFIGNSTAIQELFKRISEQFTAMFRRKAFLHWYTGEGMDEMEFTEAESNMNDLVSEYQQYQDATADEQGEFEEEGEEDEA
Method in brief: (§5)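 Purified unpolymerised tubulin in reaction buffer incubated at 37 °C without or with compound at 0.75-7.5 µM. Polymerisation was followed as a rise in fluorescence intensity, and IC50 was derived. Performed three times.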

Tubulin = Tubulin (Sus scrofa, UniProt P02554+P02550); assay: as §4; method in brief: as §5
A549 [8] = assay: Induction of apoptosis in human A549 cells assessed as necrotic cells at 10 nM after 24 hrs by annexin V-FITC/propidium iodide staining based flow cytometry (reference value: 0.03 %); format: functional; method in brief: as §1
HCT-116 = assay: Antiproliferative activity against human HCT116 cells assessed as cell growth inhibition measured after 48 hrs by MTT assay; format: functional, cell-based; conditions: HCT-116, 48 h; method in brief: as §2
A549 [9] = assay: Cell cycle arrest in human A549 cells assessed as appearance of hypodiploid DNA content at sub G1 phase at 1 to 10 nM after 48 hrs by RNase/propidium iodide staining based flow cytometry analysis; format: functional
A549 [10] = assay: Induction of apoptosis in human A549 cells assessed as necrotic cells at 5 nM after 24 hrs by annexin V-FITC/propidium iodide staining based flow cytometry (reference value: 0.03 %); format: functional; method in brief: as §1
A549 [11] = assay: Disruption of microtubule organization in human A549 cells assessed as microtubule spindle shrunk at 1 to 10 nM measured after 24 hrs by immunofluorescence laser confocal microscopy analysis; format: functional, cell-based
Method in brief: (§6)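 A549 cells plated in confocal dishes and exposed to DMSO or compound at 1, 5 or 10 nM for 24 h. Cells were fixed, immunostained for microtubules and imaged by laser confocal microscopy. Performed three times.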

A549 [12] = assay: Induction of apoptosis in human A549 cells assessed as late apoptotic cells at 10 nM after 48 hrs by annexin V-FITC/propidium iodide staining based flow cytometry (reference value: 0.02 %); format: functional; method in brief: as §1
[13] = Metabolic stability in Sprague-Dawley rat liver microsomes assessed as parent compound remaining after 120 mins in presence of NADPH by HPLC-UV-MS analysis; format: ADME, Microsome; conditions: read-out: Stability; method in brief: as §3
A549 [14] = assay: Induction of apoptosis in human A549 cells assessed as live cells at 1 nM after 48 hrs by annexin V-FITC/propidium iodide staining based flow cytometry (reference value: 99.75 %); format: functional; method in brief: as §1
A549 [15] = assay: Induction of apoptosis in human A549 cells assessed as late apoptotic cells at 5 nM after 48 hrs by annexin V-FITC/propidium iodide staining based flow cytometry (reference value: 0.02 %); format: functional; method in brief: as §1
A549 [16] = assay: Induction of apoptosis in human A549 cells assessed as late apoptotic cells at 5 nM after 24 hrs by annexin V-FITC/propidium iodide staining based flow cytometry (reference value: 0.02 %); format: functional; method in brief: as §1
[17] = Half-life in Sprague-Dawley rat liver microsomes in presence of NADPH by HPLC-UV-MS analysis; format: ADME, Microsome; method in brief: as §3
A549 [18] = assay: Induction of apoptosis in human A549 cells assessed as necrotic cells at 1 nM after 48 hrs by annexin V-FITC/propidium iodide staining based flow cytometry (reference value: 0.03 %); format: functional; method in brief: as §1
A549 [19] = assay: Induction of apoptosis in human A549 cells assessed as necrotic cells at 5 nM after 48 hrs by annexin V-FITC/propidium iodide staining based flow cytometry (reference value: 0.03 %); format: functional; method in brief: as §1
A549 [20] = assay: Induction of apoptosis in human A549 cells assessed as early apoptotic cells at 5 nM after 24 hrs by annexin V-FITC/propidium iodide staining based flow cytometry (reference value: 0.19 %); format: functional; method in brief: as §1
A549 [21] = assay: Induction of apoptosis in human A549 cells assessed as early apoptotic cells at 1 nM after 48 hrs by annexin V-FITC/propidium iodide staining based flow cytometry (reference value: 0.19 %); format: functional; method in brief: as §1
A549 [22] = assay: Disruption of microtubule organization in human A549 cells assessed as appearance of dotted disorder formations at 10 nM measured after 24 hrs by immunofluorescence laser confocal microscopy analysis; format: functional, cell-based; method in brief: as §6
[23] = Metabolic stability in Sprague-Dawley rat liver microsomes assessed as parent compound remaining after 150 mins in presence of NADPH by HPLC-UV-MS analysis; format: ADME, Microsome; conditions: Sprague-Dawley, liver microsomes, read-out: Stability; method in brief: as §3
A549 [24] = assay: Induction of apoptosis in human A549 cells assessed as early apoptotic cells at 1 nM after 24 hrs by annexin V-FITC/propidium iodide staining based flow cytometry (reference value: 0.19 %); format: functional; method in brief: as §1
A549 [25] = assay: Induction of apoptosis in human A549 cells assessed as late apoptotic cells at 1 nM after 24 hrs by annexin V-FITC/propidium iodide staining based flow cytometry (reference value: 0.02 %); format: functional; method in brief: as §1
[26] = Metabolic stability in Sprague-Dawley rat liver microsomes assessed as parent compound remaining after 90 mins in presence of NADPH by HPLC-UV-MS analysis; format: ADME, Microsome; conditions: read-out: Stability; method in brief: as §3
A549 [27] = assay: Induction of apoptosis in human A549 cells assessed as early apoptotic cells at 10 nM after 24 hrs by annexin V-FITC/propidium iodide staining based flow cytometry (reference value: 0.19 %); format: functional; method in brief: as §1

Question: For `COc1ccc2c(c1O)NC(=O)CN=C2c1cc(OC)c(OC)c([Se]C)c1`, which Activity (A549 [1]) is on record?
Answer: 3.25%

Question: What about the IC50 (A549 [2]) of the same molecule?
Answer: 5.82 nM

Question: And the IC50 (MDA-MB-231)?
Answer: 15.5 nM

Question: What about the Activity (A549 [3]) of the same molecule?
Answer: 28.68%

Question: What about the IC50 (HepG2) of the same molecule?
Answer: 12.6 nM

Question: And the remaining at 1 h [4]?
Answer: 86.3%

Question: And the Activity (A549 [5])?
Answer: 76.72%

Question: And the Activity (A549 [6])?
Answer: 65.4%

Question: And the Activity (A549 [7])?
Answer: 3.61%

Question: What about the inhibition (Tubulin (Sus scrofa)) of the same molecule?
Answer: Dose-dependent effect

Question: And the IC50 (Tubulin)?
Answer: 1650 nM

Question: And the Activity (A549 [8])?
Answer: 0.09%

Question: What about the IC50 (HCT-116) of the same molecule?
Answer: 8.9 nM

Question: And the Activity (A549 [9])?
Answer: Active

Question: And the Activity (A549 [10])?
Answer: 0.03%

Question: What about the Activity (A549 [11]) of the same molecule?
Answer: Active

Question: And the Activity (A549 [12])?
Answer: 19.15%

Question: What about the remaining at 2 h [13] of the same molecule?
Answer: 66.1%

Question: And the Activity (A549 [14])?
Answer: 82.83%

Question: And the Activity (A549 [15])?
Answer: 11.71%

Question: What about the Activity (A549 [16]) of the same molecule?
Answer: 0.32%

Question: What about the half-life [17] of the same molecule?
Answer: 2.69 h

Question: What about the Activity (A549 [18]) of the same molecule?
Answer: 0.28%

Question: What about the Activity (A549 [19]) of the same molecule?
Answer: 2.28%

Question: And the Activity (A549 [20])?
Answer: 13.15%

Question: What about the Activity (A549 [21]) of the same molecule?
Answer: 13.64%

Question: And the Activity (A549 [22])?
Answer: Active

Question: And the remaining at 2.5 h [23]?
Answer: 57.4%

Question: And the Activity (A549 [24])?
Answer: 5.71%

Question: What about the Activity (A549 [25]) of the same molecule?
Answer: 0.17%

Question: And the remaining at 1.5 h [26]?
Answer: 75.9%

Question: And the Activity (A549 [27])?
Answer: 23.06%
